Reference: ChEMBL document CHEMBL1148785, “Second generation tetrahydroquinoline-based protein farnesyltransferase inhibitors as antimalarials” (J Med Chem, 2007)

Tests used:
Plasmodium falciparum [1] = assay: Antimalarial activity against Plasmodium falciparum K1; type: functional; conditions: Plasmodium falciparum, K1; read-out: ED50 (the source's name)
Summary of the method: (§1)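 Asynchronous culture in type A+ erythrocytes at 0.5% parasitemia and 0.5% hematocrit, grown in RPMI-1640 with 20% heat-inactivated human A+ plasma. Compound was serially diluted from a top final 5 µM, with DMSO vehicle as 100% growth. Plates ran 48 h at 37 °C under 5% CO2/5% O2/90% N2, then [3H]-hypoxanthine (0.3 µCi) for 24 h. Filter-harvested counts were corrected for the uninfected-RBC background. ED50 by linear regression; duplicates averaged.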

Plasmodium falciparum [2] = assay: Inhibition of Plasmodium falciparum protein farnesyltransferase at 0.5 nM by scintillation proximity assay
Plasmodium falciparum [3] = assay: Inhibition of Plasmodium falciparum protein farnesyltransferase at 5 nM by scintillation proximity assay
Plasmodium falciparum [4] = assay: Antimalarial activity against Plasmodium falciparum 3D7; type: functional; conditions: Plasmodium falciparum, 3D7; read-out: ED50 (the source's name); summary of the method: as §1
Plasmodium falciparum [5] = assay: Inhibition of Plasmodium falciparum protein farnesyltransferase at 50 nM by scintillation proximity assay

Row | EC50 (Plasmodium falciparum [1]) [nM] | inhibition (Plasmodium falciparum [2]) [%] | inhibition (Plasmodium falciparum [3]) [%] | EC50 (Plasmodium falciparum [4]) [nM] | inhibition (Plasmodium falciparum [5]) [%] | Structure (SMILES)
1 | 7 | 49 | 96 | 14 | 98 | CCOC(=O)N1CCC(CN(C2Cc3cc(C#N)ccc3N(Cc3cncn3C)C2)S(=O)(=O)c2cn(C)cn2)CC1 (stereo not given)
2 | 45 | 6 | 68 | 18 | 95 | COC(=O)N(C)CCCN(C1Cc2cc(C#N)ccc2N(Cc2cncn2C)C1)S(=O)(=O)c1ccccn1 (stereo not given)
3 | 150 | 4 | 4 | 150 | 25 | CC(=O)Nc1ccc(S(=O)(=O)N(Cc2ccccc2F)C2Cc3cc(C#N)ccc3N(Cc3cncn3C)C2)cc1 (stereo not given)
4 | 3600 | 8 | 10 | 360 | 62 | CN(C)S(=O)(=O)N(Cc1ccccc1F)C1Cc2cc(C#N)ccc2N(Cc2cncn2C)C1 (stereo not given)
5 | 20 | 68 | 96 | 13 | 99 | Cn1cncc1CN1CC(N(CCn2cccn2)S(=O)(=O)c2ccccn2)Cc2cc(C#N)ccc21 (stereo not given)
6 | 65 | 42 | 95 | 50 | 100 | Cn1cnc(S(=O)(=O)N(CCc2ccc(F)cc2)C2Cc3cc(C#N)ccc3N(Cc3cncn3C)C2)c1 (stereo not given)
7 | 45 | 39 | 98 | 42 | 100 | COC(=O)N1CCC(CN(C2Cc3cc(C#N)ccc3N(Cc3cncn3C)C2)S(=O)(=O)c2cnn(C)c2)CC1 (stereo not given)
8 | 350 | 0 | 0 | 450 | 32 | CC(C)OC(=O)N1CCC(CN(C2Cc3cc(-c4ccccc4)ccc3N(Cc3cn(C)cn3)C2)S(=O)(=O)c2cn(C)cn2)CC1 (stereo not given)
9 | 160 | 20 | 84 | 140 | 98 | COC(=O)N1CCC(CN(C2Cc3cc(C#N)ccc3N(Cc3cncn3C)C2)S(=O)(=O)c2cccc3nsnc23)CC1 (stereo not given)
10 | 50 | 94 | 39 | 58 | 100 | Cn1cncc1CN1CC(N(CC2CCN(C(=O)C3CCCC3)CC2)S(=O)(=O)c2ccccn2)Cc2cc(C#N)ccc21 (stereo not given)
11 | 2000 | 0 | 6 | 1800 | 65 | COC(=O)N1CCC(CN(C2Cc3cc(C#N)ccc3N(Cc3cncn3C)C2)S(=O)(=O)c2ccc(NC(C)=O)cc2)CC1 (stereo not given)
12 | 600 | 37 | 91 | 210 | 99 | Cn1cnc(S(=O)(=O)N(Cc2ccc3cccnc3c2)C2Cc3cc(C#N)ccc3N(Cc3cncn3C)C2)c1 (stereo not given)
13 | < 20 | 69 | 98 | 57 | 99 | Cn1cnc(S(=O)(=O)N(Cc2ccc(S(C)(=O)=O)cc2Cl)C2Cc3cc(C#N)ccc3N(Cc3cncn3C)C2)c1 (stereo not given)
14 | 65 | 9 | 90 | 68 | 99 | Cn1cnc(S(=O)(=O)N(Cc2ccc(-n3cccc3)cc2)C2Cc3cc(C#N)ccc3N(Cc3cncn3C)C2)c1 (stereo not given)
15 | 1420 | 0 | 29 | 3500 | 80 | Cn1cnc(S(=O)(=O)N(CC(=O)NC(C)(C)C)C2Cc3cc(C(=O)O)ccc3N(Cc3cncn3C)C2)c1 (stereo not given)
16 | 700 | 29 | 91 | 400 | 99 | Cn1cnc(CN2CC(N(CCS(C)(=O)=O)S(=O)(=O)c3cn(C)cn3)Cc3cc(-c4ccccc4)ccc32)c1 (stereo not given)
17 | 1.6 | 72 | 99 | 3 | 99 | COC(=O)N1CCC(CN(C2Cc3cc(C#N)ccc3N(Cc3cncn3C)C2)S(=O)(=O)c2cncn2C)CC1 (stereo not given)
18 | 1250 | 19 | 82 | 230 | 100 | Cn1cncc1CN1CC(N(Cc2ccccc2F)S(=O)(=O)c2ccccn2)Cc2cc(C#N)ccc21 (stereo not given)
19 | > 5000 | 0 | 15 | > 5000 | 72 | Cn1cnc(S(=O)(=O)N(CCN)C2Cc3cc(C#N)ccc3N(Cc3cncn3C)C2)c1 (stereo not given)
20 | 932 | 17 | 65 | 189 | 96 | COCCCCCN(C1Cc2cc(C#N)ccc2N(Cc2cncn2C)C1)S(=O)(=O)c1ccccn1 (stereo not given)

Row | EC50 (Plasmodium falciparum [1]) [nM] | inhibition (Plasmodium falciparum [2]) [%] | inhibition (Plasmodium falciparum [3]) [%] | EC50 (Plasmodium falciparum [4]) [nM] | inhibition (Plasmodium falciparum [5]) [%] | Structure (SMILES)
21 | > 5000 | 4 | 0 | > 5000 | 25 | Cn1cnc(S(=O)(=O)N(CC(=O)NC(C)(C)C)C2Cc3cc(C(=O)NC(C)(C)C)ccc3N(Cc3cncn3C)C2)c1 (stereo not given)
22 | 55 | 89 | 17 | 75 | 96 | CC(C)S(=O)(=O)N1CCC(CN(C2Cc3cc(C#N)ccc3N(Cc3cncn3C)C2)S(=O)(=O)c2ccccn2)CC1 (stereo not given)
23 | 350 | 37 | 87 | 375 | 99 | COC(=O)CN(C1Cc2cc(-c3ccccc3)ccc2N(Cc2cn(C)cn2)C1)S(=O)(=O)c1cn(C)cn1 (stereo not given)
24 | 750 | 0 | 0 | 690 | 33 | CC(=O)OCC(=O)N(Cc1ccccc1F)C1Cc2cc(C#N)ccc2N(Cc2cncn2C)C1 (stereo not given)
25 | 1800 | 0 | 0 | 2900 | 46 | Cc1ccccc1CN(C1Cc2cc(-c3ccccc3)ccc2N(Cc2cn(C)cn2)C1)S(=O)(=O)c1cn(C)cn1 (stereo not given)
26 | 730 | 0 | 1 | 650 | 43 | CC(=O)N(Cc1ccccc1F)C1Cc2cc(C#N)ccc2N(Cc2cncn2C)C1 (stereo not given)
27 | 75 | 18 | 66 | 55 | 95 | COC(=O)N1CCC(CN(C2Cc3cc(C#N)ccc3N(Cc3cncn3C)C2)S(=O)(=O)c2sccc2C)CC1 (stereo not given)
28 | 11.5 | 94 | 35 | 13 | 100 | CN(C)C(=O)N1CCC(CN(C2Cc3cc(C#N)ccc3N(Cc3cncn3C)C2)S(=O)(=O)c2ccccn2)CC1 (stereo not given)
29 | 1000 | 13 | 22 | 900 | 66 | COc1ccc(S(=O)(=O)N(Cc2ccccc2F)C2Cc3cc(C#N)ccc3N(Cc3cncn3C)C2)cc1 (stereo not given)
30 | 175 | 23 | 62 | 175 | 94 | Cn1cc(S(=O)(=O)N(Cc2ccccc2F)C2Cc3cc(C#N)ccc3N(Cc3cncn3C)C2)cn1 (stereo not given)
31 | 17 | 61 | 96 | 19 | 100 | COC(=O)NCCCN(C1Cc2cc(C#N)ccc2N(Cc2cncn2C)C1)S(=O)(=O)c1cn(C)cn1 (stereo not given)
32 | 750 | 10 | 44 | 730 | 86 | Cn1cncc1CN1CC(N(Cc2ccccc2F)S(=O)(=O)c2ccccc2)Cc2cc(C#N)ccc21 (stereo not given)
33 | 5.5 | 24 | 90 | 10 | 98 | CC(C)COC(=O)N1CCC(CN(C2Cc3cc(C#N)ccc3N(Cc3cncn3C)C2)S(=O)(=O)c2cn(C)cn2)CC1 (stereo not given)
34 | 1500 | 1 | 53 | 300 | 95 | Cn1cncc1CN1CC(N(CCc2ccccc2C(F)(F)F)S(=O)(=O)c2ccccn2)Cc2cc(C#N)ccc21 (stereo not given)
35 | 3500 | 0 | 46 | 4600 | 88 | Cn1cnc(CN2CC(N(Cc3ccc(C(F)(F)F)o3)S(=O)(=O)c3cn(C)cn3)Cc3cc(-c4ccccc4)ccc32)c1 (stereo not given)
36 | 2600 | 6 | 33 | 2100 | 81 | Cn1cncc1CN1CC(N(CC(=O)O)S(=O)(=O)c2ccccn2)Cc2cc(C#N)ccc21 (stereo not given)
37 | 400 | 10 | 79 | 370 | 98 | Cn1cncc1CN1CC(N(CCn2ccc3ccccc32)S(=O)(=O)c2ccccn2)Cc2cc(C#N)ccc21 (stereo not given)
38 | 3000 | 0 | 38 | 650 | 91 | Cn1cncc1CN1CC(N(Cc2ccccc2C(F)(F)F)S(=O)(=O)c2ccccn2)Cc2cc(C#N)ccc21 (stereo not given)
39 | > 5000 | 14 | 21 | > 5000 | 60 | Cn1cncc1CN1CC(N(CC(=O)NC(C)(C)C)S(=O)(=O)CCN2C(=O)c3ccccc3C2=O)Cc2cc(C#N)ccc21 (stereo not given)
40 | 60 | 92 | 31 | 50 | 100 | C=C(C)C(=O)N1CCC(CN(C2Cc3cc(C#N)ccc3N(Cc3cncn3C)C2)S(=O)(=O)c2ccccn2)CC1 (stereo not given)

Row | Structure (SMILES) | EC50 (Plasmodium falciparum [1]) [nM] | inhibition (Plasmodium falciparum [2]) [%] | inhibition (Plasmodium falciparum [3]) [%] | EC50 (Plasmodium falciparum [4]) [nM] | inhibition (Plasmodium falciparum [5]) [%]
41 | CCN(CC)C(=O)c1ccc2c(c1)CC(N(CC(=O)NC(C)(C)C)S(=O)(=O)c1cn(C)cn1)CN2Cc1cncn1C (stereo not given) | 2600 | 0 | 23 | 2800 | 73
